Test [1] concerns the target T1, Nuclear receptor subfamily 1 group I member 2 (Homo sapiens, UniProt O75469).
T1 sequence (O75469 whole entry): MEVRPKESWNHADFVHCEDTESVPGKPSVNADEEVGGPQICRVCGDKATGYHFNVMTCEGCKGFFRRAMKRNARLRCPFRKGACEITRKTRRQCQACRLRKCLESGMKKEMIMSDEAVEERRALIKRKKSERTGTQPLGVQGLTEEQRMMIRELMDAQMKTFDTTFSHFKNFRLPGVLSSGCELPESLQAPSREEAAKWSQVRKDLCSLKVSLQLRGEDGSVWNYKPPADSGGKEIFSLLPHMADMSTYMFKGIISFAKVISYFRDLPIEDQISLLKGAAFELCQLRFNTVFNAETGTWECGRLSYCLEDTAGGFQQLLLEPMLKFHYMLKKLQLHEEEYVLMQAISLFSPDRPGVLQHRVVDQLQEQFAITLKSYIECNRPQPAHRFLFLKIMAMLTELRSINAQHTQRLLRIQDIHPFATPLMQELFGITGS
Kind of test: Agonist activity at human pregnane X receptor expressed in HGPXR reporter cells. The format is functional, cell-based.

Test [2] concerns Hepatocyte. Kind of test: Induction of CYP3A4 mRNA expression in human hepatocyte FT268 at 1 uM after 24 hrs by RT-PCR relative to control. The format is functional. In a few lines: (§1)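 Primary adult human hepatocytes from lobectomy segments, plated on collagen in Williams' E/Ham's F-12 (1:1) defined medium; 24 h exposure begun 48 h after plating, vehicle DMSO 0.1%. Total RNA extracted with TRIzol, cDNA from 1 µg using random hexamers (42 °C, 60 min). Target mRNA quantified by real-time PCR in duplicates, comparative Ct method. Result given as fold induction over DMSO-treated cells ± standard error.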

Test [3] concerns Hepatocyte. Put plainly: Induction of […] mRNA expression in human hepatocyte FT268 at 1 uM after 24 hrs by RT-PCR relative to control. The format is functional. The essentials: as §1
Test [4] relates to Hepatocyte. Kind of test: Induction of CYP3A4 mRNA expression in human hepatocyte FT269 at 1 uM after 24 hrs by RT-PCR relative to control. The format is functional. The essentials: as §1
Test [5] relates to Hepatocyte. Kind of test: Induction of […] mRNA expression in human hepatocyte FT269 at 1 uM after 24 hrs by RT-PCR relative to control. The format is functional. In a few lines: as §1
Test [6] deals with Hepatocyte. Put plainly: Induction of CYP3A4 mRNA expression in human hepatocyte FT271 at 1 uM after 24 hrs by RT-PCR relative to control. The format is functional. In a few lines: as §1
Test [7] concerns Hepatocyte. Kind of test: Induction of […] mRNA expression in human hepatocyte FT271 at 1 uM after 24 hrs by RT-PCR relative to control. The format is functional. In a few lines: as §1
The subject of test [8] is Hepatocyte. Put plainly: Induction of CYP3A4 mRNA expression in human hepatocyte FT272 at 1 uM after 24 hrs by RT-PCR relative to control. The format is functional. In a few lines:
as §1

In test [9] the test system is Hepatocyte. Kind of test: Induction of […] mRNA expression in human hepatocyte FT272 at 1 uM after 24 hrs by RT-PCR relative to control. The format is functional. In a few lines: as §1
Test [10] addresses T1, Nuclear receptor subfamily 1 group I member 2. Put plainly: Protection of human pregnane X receptor against proteolytic digestion in presence of trypsin.

SMILES strings stand for the structures.

In turn, `O=C(Cc1ccccc1Cl)Nc1ccc2c(c1)ncn2Cc1ccccc1` had an EC50 in test [1] of 515 nM.
Same read-out and setting: for `O=S(=O)(Nc1ccc2c(c1)ncn2Cc1ccccc1)c1ccccc1F` the value was 101 nM.
`O=S(=O)(Nc1ccc2c(c1)ncn2Cc1ccccc1)c1ccc(-c2ccccc2)cc1` showed an EC50 in test [1] of 388 nM.
The same measure, in the same setting: for `O=S(=O)(Cc1ccccc1Cl)Nc1ccc2c(ccn2Cc2ccccc2)c1` the value was 197 nM; for `O=S(=O)(Cc1ccccc1Cl)Nc1ccc2c(c1)ncn2Cc1ccccc1`, 176 nM.
In the case of `CCOP(=O)(OCC)C(=Cc1cc(C(C)(C)C)c(O)c(C(C)(C)C)c1)P(=O)(OCC)OCC`, the Ratio is reported as 4.02 in the test with Hepatocyte [2]; 3.26 in the test on Hepatocyte [3]; 10.9 in the test on Hepatocyte [4]; 3.74 in the test on Hepatocyte [5]; 11.84 with Hepatocyte [6]; 2 in the test on Hepatocyte [7]. The Ratio is listed as 24.01 with Hepatocyte [8] and 3.91 in the test with Hepatocyte [9].
Regarding `CCCCCCn1cnc2cc(NS(=O)(=O)c3ccccc3Cl)ccc21`, the EC50 in test [1] is 55 nM.
The same measure, in the same setting: as for `Cc1ccccc1S(=O)(=O)Nc1ccc2c(c1)ncn2Cc1ccccc1`, the figure is 45 nM; as for `O=C(Cc1ccc2ccccc2c1)Nc1ccc2c(c1)ncn2Cc1ccccc1`, greater than 5000 nM; as for `O=S(=O)(Nc1ccc2c(c1)ncn2Cc1ccccc1)c1ccccc1Br`, 20 nM.
Take `CC(c1ccccc1)n1cnc2cc(NS(=O)(=O)Cc3ccccc3Cl)ccc21` (racemic): the EC50 was found to be 49 nM in [1] and 809 nM in test [10].
Regarding `O=S(=O)(Nc1ccc2ncn(Cc3ccccc3)c2c1)c1ccccc1Cl`, in test [1], the EC50 is 340 nM.
`O=C(Cc1cccc2ccccc12)Nc1ccc2c(c1)ncn2Cc1ccccc1` had an EC50 in [1] of 217 nM.
In the case of `Cc1c(C)c(C)c(S(=O)(=O)Nc2ccc3c(c2)ncn3Cc2ccccc2)c(C)c1C`, the EC50 in test [1] was found to be 0.7 nM; in [10], 8.04 nM. Moreover, the Ratio in the test on Hepatocyte [4] was found to be 29.02; in the test on Hepatocyte [5], 14.89; with Hepatocyte [6], 14.91; in the test on Hepatocyte [7], 4.86; in the test with Hepatocyte [8], 32.59; in the test with Hepatocyte [9], 11.41.
The compound `O=S(=O)(Nc1ccc2c(c1)ncn2-c1ccc2ccccc2c1)c1ccccc1Cl` displayed an EC50 in test [1] of 385 nM.
Same read-out and setting: as for `CC(C)(C)c1ccc(S(=O)(=O)Nc2ccc3c(c2)ncn3Cc2ccccc2)cc1`, the figure is 42 nM; as for `O=S(=O)(Nc1ccc2c(c1)ncn2Cc1ccccc1)c1cccc2ccccc12`, 20 nM; as for `O=[N+]([O-])c1ccccc1CS(=O)(=O)Nc1ccc2c(c1)ncn2Cc1ccccc1`, 428 nM.
Same read-out and setting: as for `O=C(Nc1ccc2c(c1)ncn2Cc1ccccc1)Nc1cccc2ccccc12`, the figure is greater than 5000 nM; as for `O=C(Nc1ccc2c(c1)ncn2Cc1ccccc1)Nc1ccccc1Cl`, 1480 nM; as for `O=S(=O)(Cc1ccccc1Cl)Nc1ccc2ncn(Cc3ccccc3)c2c1`, 376 nM.
As to `Cc1cc(C)c(S(=O)(=O)Nc2ccc3c(c2)ncn3Cc2ccccc2)c(C)c1`, the EC50 in [1] was determined as 1.5 nM; in test [10], 8.05 nM. Moreover, the Ratio with Hepatocyte [6] was determined as 15.58; in the test on Hepatocyte [7] it was 1.89; in the test with Hepatocyte [8] it was 31.68; in the test with Hepatocyte [9] it was 7.55.
As for `O=S(=O)(Nc1ccc2c(c1)ncn2Cc1ccccc1)c1ccc2ccccc2c1`, the EC50 in test [1] was 51 nM.
The same measure, in the same setting: for `O=C(Nc1ccc2c(c1)ncn2Cc1ccccc1)Nc1ccccc1[N+](=O)[O-]` the value was greater than 5000 nM.
Still for that read-out and setting: as for `CCCCCCn1cnc2cc(NS(=O)(=O)c3c(C)c(C)c(C)c(C)c3C)ccc21`, the figure is 13 nM.
Take `O=S(=O)(Nc1ccc2c(c1)ncn2Cc1ccccc1)c1ccccc1Cl`: the EC50 in test [1] was found to be 23 nM; in test [10] it was 157 nM. Further, the Ratio amounted to 7.23 in the test on Hepatocyte [2]; 3.02 in the test on Hepatocyte [3]; 17.04 with Hepatocyte [4]; 10.46 in the test on Hepatocyte [5]; 9.97 in the test on Hepatocyte [6]; 3.05 with Hepatocyte [7]. For the same compound, the Ratio is 36.06 with Hepatocyte [8] and 11.83 in the test on Hepatocyte [9].
Regarding `Cc1cc(C)cc(S(=O)(=O)Nc2ccc3c(c2)ncn3Cc2ccccc2)c1`, the EC50 in test [1] came out at 33 nM.
For the compound `O=[N+]([O-])c1ccc(S(=O)(=O)Nc2ccc3c(c2)ncn3Cc2ccccc2)cc1`, the EC50 in test [1] was 336 nM.
Still for that read-out and setting: for `Cc1c(C)c(C)c(S(=O)(=O)Nc2ccc3c(c2)ncn3-c2ccc3ccccc3c2)c(C)c1C` the value was 55 nM.
As to `CCCc1ccc(S(=O)(=O)Nc2ccc3c(c2)ncn3Cc2ccccc2)cc1`, the EC50 in [1] was 52 nM.
Same read-out and setting: for `O=[N+]([O-])c1ccccc1S(=O)(=O)Nc1ccc2c(c1)ncn2Cc1ccccc1` the value was 271 nM.

The record behind these values is ChEMBL document CHEMBL1157161, “N-1H-benzimidazol-5-ylbenzenesulfonamide derivatives as potent hPXR agonists” (Bioorg Med Chem, 2008).
